Assay outcomes as filed in PubChem.
Rows were chosen to be rich in hits. Some 4.5% of all compounds tested hit in one or more screens of this group.
MrgX1 ag: agonists of human MrgX1 receptor. Q96LB2. MrgX1-HEK293 cells, Fluo-4 calcium fluorescence, agonist mode; hits give high values. B-score at 10 µM. 310,000 tested, 0.44% active. AID 588627;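 active = calcium response B-score plate-corrected fluorescence ratio at least 3 library SD, with starting fluorescence B-score inside 5 SD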
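Test system: Stable human MrgX1 HEK293 cell line | Schedule: Overnight plating before 1 h dye loading | Read-out basis: Baseline-normalised fluorescence change ratio, B-scored | Detection: Kinetic calcium dye fluorescence, Fluo-4 NW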
MrgX1 PAM: allosterically activates human MrgX1 receptor signaling. Q96LB2. B-score at 10 µM. MrgX1-HEK293, Fluo-4 calcium flux, FDSS; hits give high values. 310,000 tested, 0.63% active;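 active = plate-corrected calcium response at least 3 library SD above typical, normal starting fluorescence, not activating the receptor alone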;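 note: compound read alongside a low EC10 to EC30 dose of BAM8-22 agonist; peak minus trough fluorescence over baseline measured at the second addition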
RGS4 pot: RGS4 potentiation or activation; HEK293 M3R/inducible RGS4, carbachol calcium flux Fluo4; hits give low values; B-score at 10 µM; 310,000 tested, 0.92% active;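 active = B-score of the integrated calcium signal more than 4 SD below the library mean, with starting fluorescence not abnormally high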;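 note: negative B-score means reduced calcium response which marks RGS4 activation or potentiation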
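Reagent: ECmax carbachol challenge; Test system: M3R-expressing HEK293 line, RGS4 induced by doxycycline; Schedule: overnight RGS4 induction, 30 min dye load 37 °C, 20 min compound RT; Detection: calcium dye Fluo4 fluorescence; Read-out: Agonist-evoked peak-minus-minimum fluorescence over baseline, integrated ratio, B score.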
PHOSPHO1 inh: PHOSPHO1 (human) inhibition | 290,000 tested, 1.1% active | inhibition, % at 13.3 µM | Q8TCT1 | recombinant PHOSPHO1, absorbance phosphatase assay; in the data active = inhibition above about 60%
Target sequence (Q8TCT1 whole entry, looked up): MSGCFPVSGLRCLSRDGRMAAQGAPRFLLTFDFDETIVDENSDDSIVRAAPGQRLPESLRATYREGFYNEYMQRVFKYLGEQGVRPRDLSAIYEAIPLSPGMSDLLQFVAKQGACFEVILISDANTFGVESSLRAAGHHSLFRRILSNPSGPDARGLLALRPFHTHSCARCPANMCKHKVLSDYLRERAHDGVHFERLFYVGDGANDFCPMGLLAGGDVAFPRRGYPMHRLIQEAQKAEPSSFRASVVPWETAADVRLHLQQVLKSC
MrgX1 antagonist: human MrgX1 receptor antagonism, primary screen. Q96LB2. MRGX1-HEK293 calcium flux, Fluo-4, BAM8-22 antagonism; hits give low values. B-score at 10 µM. 310,000 tested, 1.3% active. AID 588676;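 active = calcium-response B-score plate-corrected more than 3 library SD below zero, starting fluorescence within 5 deviations, no agonist response on first addition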;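 note: peak minus trough fluorescence over baseline after final BAM8-22 challenge near maximal dose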
RGS4 inh: human RGS4 inhibition | HEK293 M3R/RGS4 inducible, Fluo-4 calcium flux; hits give high values; triggered by carbachol at its EC20 | B-score at 10 µM | 310,000 tested, 0.45% active;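 active = B-score, a plate-corrected calcium signal, over three deviations above library mean, with baseline fluorescence within five deviations of library mean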;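 note: RGS4 expression induced by doxycycline in cells with stable M3 receptor; B-score is computed from the integrated fluorescence ratio over baseline after carbachol; higher B-score means a larger calcium signal and so more RGS4 inhibition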
Target sequence (P49798 whole entry, looked up): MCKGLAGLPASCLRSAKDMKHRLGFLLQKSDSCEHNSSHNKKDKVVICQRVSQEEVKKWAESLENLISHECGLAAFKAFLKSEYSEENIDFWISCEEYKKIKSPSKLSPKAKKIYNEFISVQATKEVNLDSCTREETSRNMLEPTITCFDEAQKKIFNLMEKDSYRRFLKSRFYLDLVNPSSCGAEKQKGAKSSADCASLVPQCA
MrgX1 ant reconf: reconfirmed antagonist of human MrgX1 receptor signaling. shares compounds with MrgX1 antagonist. MrgX1-HEK293, BAM8-22 calcium flux, Fluo-4; hits give low values. remaining BAM8-22 calcium response % of control (hits give low values), % at 10 µM. 2,300 tested, 19% active. AID 602420;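 active = remaining agonist calcium response no higher than 100% minus 3 SD of agonist-only control wells, with starting fluorescence near control levels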;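 note: agonist BAM8-22 given at a near maximal EC90 to ECmax level; peak minus minimum fluorescence divided by baseline after agonist addition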
HEK293 Ca flux: MrgX1 antagonist counter-screen hit in parental HEK293 cells. Fluo-4 calcium fluorescence, FDSS. AID 624111. fluorescence ratio F(max-min)/F0 at 10 µM. 4,000 tested, 2% active. shares compounds with MrgX1 antagonist;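 active = duplicate-averaged calcium fluorescence ratio at least three times the standard deviation of buffer wells, a nonspecific response in parental cells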
HEK293 Ca counter: MrgX1 allosteric activator counter-screen hit in parental HEK293 cells; shares compounds with MrgX1 antagonist; 4,000 tested, 0.4% active; fluorescence ratio F(max-min)/F0 at 10 µM; parental HEK293 calcium flux, Fluo-4 fluorescence ratio; hits give high values;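 active = calcium fluorescence ratio, averaged over duplicates, at least 3 SD of the buffer-well ratio, meaning a nonspecific response in receptor-free cells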;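 note: untransfected parental HEK293 lacking MrgX1 used as counterscreen for MrgX1 allosteric activators; fluorescence change taken during the second addition on a kinetic imager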
HEK293 Ca cntr2: counter-screen for MrgX1 activators: effect in parental HEK293 cells; shares compounds with MrgX1 antagonist; Fluo-4 calcium fluorescence (FDSS); hits give high values; fluorescence ratio F(max-min)/F0 at 10 µM; 4,000 tested, 8.7% active;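 active = calcium fluorescence ratio at least three times the spread of buffer wells, meaning a non-specific response in parental cells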
The depositor's hits bear a star.

Screening CC(C)N1CC(COc2ccc(Cl)cc2Cl)OC1=O (stereo not drawn) returned MrgX1 ag inactive, MrgX1 PAM inactive, RGS4 pot inactive, PHOSPHO1 inh 33, MrgX1 antagonist inactive and RGS4 inh inactive.
For CC(=O)Nc1ccc(NS(=O)(=O)C(F)(F)F)cc1 the results were MrgX1 ag inactive, MrgX1 PAM inactive, RGS4 pot inactive, PHOSPHO1 inh 19, MrgX1 antagonist -8.7*, RGS4 inh inactive, MrgX1 ant reconf inactive, HEK293 Ca flux inactive, HEK293 Ca counter inactive and HEK293 Ca cntr2 inactive.
Screening CC(C)(C)/C(O)=C/c1nc2cc(Cl)ccc2oc1=O returned MrgX1 ag inactive, MrgX1 PAM inactive, RGS4 pot inactive, PHOSPHO1 inh 27, MrgX1 antagonist inactive and RGS4 inh inactive.
`CN1CCN(c2ccc(CNC(=O)c3ccco3)cc2)CC1` gave MrgX1 ag inactive, MrgX1 PAM inactive, RGS4 pot inactive, PHOSPHO1 inh 42, MrgX1 antagonist inactive and RGS4 inh inactive.
For Cc1cccc(C)c1NC(=O)C1CCN(S(C)(=O)=O)CC1 the results were MrgX1 ag inactive, MrgX1 PAM inactive, RGS4 pot inactive, PHOSPHO1 inh 19, MrgX1 antagonist inactive and RGS4 inh inactive.
For COc1ccc2oc(=Nc3ccccc3)c(-c3nc4ccccc4[nH]3)cc2c1 the results were MrgX1 ag inactive, MrgX1 PAM inactive, RGS4 pot inactive, PHOSPHO1 inh -6, MrgX1 antagonist inactive and RGS4 inh inactive.
CC(/C=N\NC(=O)Cn1c(C)nc2ccccc21)=C\c1ccccc1 was read as MrgX1 ag inactive, MrgX1 PAM inactive, RGS4 pot inactive, PHOSPHO1 inh 36, MrgX1 antagonist -11*, RGS4 inh inactive, MrgX1 ant reconf inactive, HEK293 Ca flux inactive, HEK293 Ca counter inactive and HEK293 Ca cntr2 inactive.
`COc1ccc(C(=O)Nc2nc(C)cs2)cc1S(=O)(=O)N1CCCC1` gave MrgX1 ag inactive, MrgX1 PAM inactive, RGS4 pot inactive, PHOSPHO1 inh 52, MrgX1 antagonist inactive and RGS4 inh inactive.
`Cc1c(C(=O)OCCOc2ccccc2)[nH]c2c1C(=O)CCC2` gave MrgX1 ag inactive, MrgX1 PAM inactive, RGS4 pot inactive, PHOSPHO1 inh 18, MrgX1 antagonist -5.2*, RGS4 inh inactive, MrgX1 ant reconf 67%*, HEK293 Ca flux inactive, HEK293 Ca counter inactive and HEK293 Ca cntr2 inactive.
`CCOC(=O)CC1C(=O)NCCN1S(=O)(=O)c1ccc(NC(C)=O)cc1` (stereo not drawn) gave MrgX1 ag inactive, MrgX1 PAM inactive, RGS4 pot inactive, PHOSPHO1 inh 38, MrgX1 antagonist -6.5*, RGS4 inh inactive, MrgX1 ant reconf inactive, HEK293 Ca flux inactive, HEK293 Ca counter inactive and HEK293 Ca cntr2 inactive.
Screening CCOc1ccccc1N1CCN(C(=O)c2cc(-c3cccnc3)nc3c(Cl)cccc23)CC1 returned MrgX1 ag inactive, MrgX1 PAM inactive, RGS4 pot inactive, PHOSPHO1 inh 33, MrgX1 antagonist -5.8*, RGS4 inh inactive, MrgX1 ant reconf inactive, HEK293 Ca flux 0.42*, HEK293 Ca counter inactive and HEK293 Ca cntr2 inactive.
